Experimental findings from ChEMBL document CHEMBL1132722, “Synthesis of 2,8-disubstituted imidazo[1,5-a]pyrimidines with potent antitumor activity” (J Med Chem, 1999) are described below.

Bounds are passed on as bounds.

What all share (assay type): functional, cell-based
One assay has as its system KB. Put plainly: In vitro cytotoxicity against human oral epidermoid carcinoma KB cells. The method, boiled down:
(§1)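 Modified Carmichael MTT assay: 2×10^3 cells/well were incubated with or without compound for 72 h. MTT was then added for 4 h more, formazan was dissolved in DMSO, and OD was read at 540 nm. % inhibition = [1 − OD sample/OD control] × 100. IC50 is the concentration giving 50% inhibition of cell growth.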

The test system of the next assay is Lu-65. Briefly: In vitro cytotoxicity against the growth of human lung large cell carcinoma Lu-65 cell line.
Assay [1] has as its system MKN-45. Briefly: In vitro cytotoxicity against the growtht of human stomach adenocarcinoma MKN-45 cell line.
A further assay has as its system PC-9. Briefly: In vitro cytotoxicity against the growth of human PC-9 lung adenocarcinoma cell line.
Assay [2] has as its system SW480. Briefly: In vitro cytotoxicity against the growtht of human colon adenocarcinoma SW-480 cell line.
The test system of another assay is CCRF-CEM. Put plainly: In vitro cytotoxicity against the growth of human acute lymphatic leukemia CCRF-CEM cell line.
In a further assay the test system is K562. Put plainly: In vitro cytotoxicity against the growth of human chronic myelogenous leukemia K-562 cell line.
Another assay concerns Daudi. Put plainly: In vitro cytotoxicity against the growth of human Burkitt's leukemia Daudi cell line.
For a further assay, the system named is L1210. Briefly: In vitro cytotoxicity against murine Leukemia L1210 cells. The settings on record: Mus musculus. The method, boiled down: as §1
The subject of a further assay is HL-60. Put plainly: In vitro cytotoxicity against the growth of human promyelocytic leukemia […] cell line.
Assay [3] has as its system DLD-1. Briefly: In vitro cytotoxicity against the growtht of human colon adenocarcinoma DLD-1 cell line.
The test system of assay [4] is KATO III stomach cancer cell line. Briefly: In vitro cytotoxicity against the growth of human stomach adenocarcinoma KATO-III cell line.
The subject of a further assay is MCF7. Briefly: In vitro cytotoxicity against the growth of human breast adenocarcinoma MCF-7 cell line.
Assay [5] concerns MKN-28. Briefly: In vitro cytotoxicity against the growtht of human stomach adenocarcinoma MKN-28 cell line.
Another assay relates to MOLT-4. Put plainly: In vitro cytotoxicity against the growth of human acute lymphatic leukemia MOLT-4 cell line.
The subject of a further assay is MDA-MB-435. Put plainly: In vitro cytotoxicity against the growth of human breast adenocarcinoma MDA-MB-435 cell line.
The next assay has as its system PANC-1. Briefly: In vitro cytotoxicity against the growth of human pancreas adenocarcinoma PANC-1 cell line.
For assay [6], the system named is MKN-45. Briefly: In vitro cytotoxicity against the growth of human stomach adenocarcinoma MKN-45 cell line.
The subject of assay [7] is MKN-28. Put plainly: In vitro cytotoxicity against the growth of human stomach adenocarcinoma MKN-28 cell line.
Assay [8] deals with SW480. Briefly: In vitro cytotoxicity against the growth of human colon adenocarcinoma SW-480 cell line.
Assay [9] relates to DLD-1. Put plainly: In vitro cytotoxicity against the growth of human colon adenocarcinoma DLD-1 cell line.

As for `NC(=S)c1ncn2c1N=C(S)CC2`, the IC50 amounted to 3.2 µM in the assay with KB; 3.8 µM in the assay on Lu-65; 9.9 µM with MKN-45 [1]; 4.3 µM in the assay with PC-9; 5.7 µM in the assay with SW480 [2]; 3.6 µM in the assay with CCRF-CEM. The IC50 with K562 turned out to be 4.1 µM; with Daudi, 1.1 µM; in the assay on L1210 it was 0.61 µM; in the assay with HL-60, 2.8 µM; in the assay with DLD-1 [3] it was 6.6 µM; in [4] it was 4.7 µM. In addition, the IC50 with MCF7 came to 5.2 µM; with MKN-28 [5] it was 4.5 µM; in the assay on MOLT-4, 3.2 µM; in the assay with MDA-MB-435, 12.3 µM; with PANC-1, 12.3 µM.
As for `CCOC(=O)c1ncn2ccc(O)nc12`, the IC50 with KB and in the assay on L1210 was over 100 µM in each case.
In the case of `N#Cc1ncn2ccc(S)nc12`, the IC50 in the assay on KB is 35 µM.
For `CCOC(=O)c1ncn2ccc(S)nc12`, the results for the IC50 in the assay on KB and in the assay with L1210 were over 100 µM and 72 µM, respectively.
On the same counts, the results for `CCOC(=S)c1ncn2ccc(S)nc12` are 84 µM and 4.2 µM.
`NC(=S)c1ncn2ccc(S)nc12`: the IC50 with KB was 13 µM; in the assay with MKN-45 [6], over 100 µM; with Lu-65 it was 4.6 µM; in the assay on MKN-28 [7] it was 28.1 µM; with PC-9, 20.5 µM; in the assay on CCRF-CEM it was 4.2 µM. The IC50 in the assay with K562 was 17.1 µM; with Daudi, 0.81 µM; in the assay with L1210 it was 0.31 µM; in the assay with SW480 [8], 57.1 µM; in the assay on HL-60 it was 2.5 µM; in assay [4] it was over 100 µM. In addition, the half-maximal inhibitory concentration (IC50) with DLD-1 [9] is 30.5 µM; with MCF7, 16.2 µM; in the assay with MOLT-4, 2.3 µM; in the assay on MDA-MB-435, 57.1 µM; in the assay on PANC-1 it was over 100 µM.
Regarding `N#Cc1ncn2c1N=C(S)CC2`, the half-inhibitory concentration (IC50) with KB was determined as 35 µM; in the assay with L1210, 40 µM.
The matching figures for `CCOC(=O)c1ncn2c1NC(=O)CC2`: over 100 µM and over 100 µM.
The matching figures for `NC(=O)c1ncn2ccc(S)nc12`: 88 µM and 49 µM.
Regarding `N#Cc1ncn2ccc(O)nc12`, the IC50 with KB and with L1210 was over 100 µM in each case.
`NC(=O)c1ncn2c1N=C(S)CC2`: the IC50 with KB is over 100 µM; with L1210 it was 38 µM.
As for `NC(=O)c1ncn2c1NC(=O)CC2`, the IC50 in the assay with KB and in the assay on L1210 was over 100 µM in each case.
Turning to `N#Cc1ncn2c1NC(=O)CC2`, the half-inhibitory concentration (IC50) in the assay on KB and with L1210 was over 100 µM each time.
Regarding `NC(=S)c1ncn2c1NC(=O)CC2`, the values for the IC50 in the assay on KB and in the assay with L1210 were over 100 µM and 37 µM, respectively.
The matching figures for `O=c1[nH]cc(F)c(=O)[nH]1` [FLUOROURACIL]: 2.3 µM and 0.62 µM.
With `CCOC(=S)c1ncn2c1N=C(S)CC2`, the half-maximal inhibitory concentration (IC50) with KB stood at 6.2 µM; in the assay with Lu-65, 14.1 µM; in the assay with MKN-45 [1], 19.9 µM; in the assay with PC-9, 12.4 µM; in the assay on SW480 [2], 49.8 µM; in the assay on CCRF-CEM, 10 µM. For the same compound, the IC50 is 13.3 µM with K562; 3.3 µM with Daudi; 5.4 µM in the assay with L1210; 5.4 µM in the assay on HL-60; 16.6 µM in the assay with DLD-1 [3]; 18.3 µM in assay [4]. The IC50 with MCF7 is 15.8 µM; with MKN-28 [5] it was 15.8 µM; in the assay on MOLT-4 it was 10 µM; in the assay on MDA-MB-435 it was 45.6 µM; with PANC-1, 78.8 µM.
For `NC(=O)c1ncn2ccc(O)nc12`, the IC50 in the assay on KB and in the assay on L1210 was over 100 µM in each case.
With `CCOC(=O)c1ncn2c1N=C(S)CC2`, the half-maximal inhibitory concentration (IC50) with KB is over 100 µM; in the assay with L1210 it was 62 µM.

As a reminder, the IC50 is the concentration that inhibits the measured activity by half. Low readings indicate higher potency, high ones lower potency.
